FXIa inh: blocks human coagulation factor XIa protease activity; inhibition, % at 5 µM; P03951; hit rate 0.14% among 220,000; AID 798; purified FXIa, Boc-Glu-Ala-Arg-AMC fluorogenic substrate;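 active means inhibition of at least 40%; inactive means inhibition below 40%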;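 further: fluorescence of freed AMC excited at 355 nm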
Target sequence (P03951 19-387 limits assumed): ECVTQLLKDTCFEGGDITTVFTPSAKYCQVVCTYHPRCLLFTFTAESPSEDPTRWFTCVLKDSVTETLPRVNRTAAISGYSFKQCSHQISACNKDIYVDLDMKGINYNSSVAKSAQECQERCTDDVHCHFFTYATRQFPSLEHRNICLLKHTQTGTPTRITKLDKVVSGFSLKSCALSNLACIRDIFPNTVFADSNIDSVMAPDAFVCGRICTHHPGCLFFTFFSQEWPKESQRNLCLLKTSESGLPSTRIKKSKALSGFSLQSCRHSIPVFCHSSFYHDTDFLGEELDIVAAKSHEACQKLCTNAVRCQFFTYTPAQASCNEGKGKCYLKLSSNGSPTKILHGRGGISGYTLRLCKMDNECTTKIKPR
Target sequence (P03951 388-625 limits assumed): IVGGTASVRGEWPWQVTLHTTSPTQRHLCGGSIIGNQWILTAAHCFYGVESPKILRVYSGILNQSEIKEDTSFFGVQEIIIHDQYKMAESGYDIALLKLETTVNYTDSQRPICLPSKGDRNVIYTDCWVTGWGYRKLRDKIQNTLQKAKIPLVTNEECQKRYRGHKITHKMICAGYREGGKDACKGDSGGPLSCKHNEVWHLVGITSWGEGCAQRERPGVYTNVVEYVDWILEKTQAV
Furin inhibitor: inhibitors of human furin | inhibition, % at 20 µM or 30 µM | purified furin, fluorogenic substrate cleavage | hit rate 0.061% among 220,000; in the data active means inhibition above about 25%
KLK5 inh: kallikrein 5 (human) inhibition | recombinant hK5, fluorogenic AMC substrate cleavage | inhibition, % at 5 µM | hit rate 0.59% among 210,000 | Q9Y337;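 active means inhibition of 40% or more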
FXIIa inh 1536: inhibitors of human coagulation factor XIIa; P00748; purified FXIIa, Boc-QGR-AMC fluorogenic substrate, 2 h; inhibition, % at 5 µM; hit rate 0.3% among 220,000; AID 800; in the data active means inhibition above about 40%
thrombin 1536: blocks human thrombin protease activity | P00734 | alpha-thrombin, Boc-VPR-AMC fluorogenic substrate cleavage | inhibition, % at 5 µM | hit rate 0.26% among 220,000;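 active means inhibition at or above 40%; inactive means inhibition below 40%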
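Test system: human alpha-thrombin; medium: pH 7.5 Tris-saline with Tween 20; times: reaction at room temperature; signal: AMC fluorescence at 355 nm excitation and 460 nm emission; also added: Boc-VPR-AMC substrate, 15 µM final; dosing: one concentration per compound, 5 µM, with 0.2% DMSO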
HSV replic up: increases HSV replication in cells; AID 1956; maximum fold increase; HSV replication augmentation in cells, fold increase; hit rate 0.005% among 220,000; in the data active means maximum fold increase above about 1.5; tested in PC3 cells
Large screens that a line does not name were inactive. Only some compounds are listed: those with a hit (about 1% of all), similar ones and a draw of the others.

COC(=O)c1c(NC(=O)c2ccoc2C)sc2c1CCC2	none
COc1cc(C(=O)O/N=C(\N)c2ccncc2)cc(OC)c1OC	none
CCC(C)NC(=O)c1cnc2n(c1=O)CCS2 (centres undefined)	none
CCOC(=O)c1cccc(NC(=O)CSc2nnc(-c3ccoc3C)n2CCOC)c1	FXIIa inh 1536 47.6
Cn1c(-c2ccccc2)cnc1SCC(N)=O	FXIIa inh 1536 58.8
CCOC(=O)C(CC)(CCC(=O)OC)c1csc(Nc2ccccc2O)n1 (centres undefined)	thrombin 1536 66
O=C(C1CCCN(S(=O)(=O)c2cccc3nsnc23)C1)N1CCCCCC1 (centres undefined)	none (no result: KLK5 inh)
Cc1cc(C(C#N)c2ccccc2)n2ncnc2n1 (centres undefined)	none
COc1ccc(Cn2cccc(NC(=O)Nc3ccc(F)cc3)c2=O)cc1	none
CC(C)c1ccc(O)c(NC(=S)NC(=O)c2cccnc2)c1	FXIIa inh 1536 40.6 (no result: KLK5 inh)
COC(=O)c1c(NC(=O)c2ccc(Br)s2)sc2c1CCC2	FXIIa inh 1536 55.2
CC12CN3CC(C)(CN(C1)C3c1ccc(Br)cc1)C2=O (centres undefined)	KLK5 inh 68.3
C#CCOc1nc(Nc2cccc([N+](=O)[O-])c2)nc(OCC#C)n1	FXIIa inh 1536 41.0
Cc1ccc(CN(C)C(=O)CC2C(=O)NCCN2CC2CCCCC2)cc1 (centres undefined)	none (no result: KLK5 inh)
Cc1cc(NC(=O)CCN2C(=O)/C(=C/c3ccccc3F)SC2=S)no1	FXIIa inh 1536 95.3
COc1ccc(C(=O)Nc2ccc(N3CCN(c4ccc(OC)cc4)CC3)c(C#N)c2)cc1	FXIa inh 46.8
CC(=O)NC(c1ccc(F)cc1)c1cccnc1 (centres undefined)	KLK5 inh 48.5
Cc1ccc(NC(=O)c2ccc3ccccc3n2)cc1S(=O)(=O)N1CCOCC1	thrombin 1536 48.1
O=C(CSc1ncnc2c1oc1ccccc12)Nc1ccccc1C(F)(F)F	KLK5 inh 46.6
Nc1nc(CN2CCOCC2)cs1	none
O=C(O)c1ccc(C(=O)c2ccc3c(c2)C(=O)N(CC2CCCO2)C3=O)cc1 (centres undefined)	none
COc1ccc(Cl)cc1NC(=O)Nc1cn(C)nc1C	FXIa inh 44.6, KLK5 inh 56.7
Fc1cccc2sc(N3CCCCC3)nc12	none
CCc1nc2ccc(C(=O)NCc3ccco3)cc2nc1CC	none
Cc1ccc(C)c2[nH]c(=O)c(CN(Cc3nnnn3C3CCCCC3)CC3CCCO3)cc12 (centres undefined)	FXIIa inh 1536 41
N=C1CCCN1CC(=O)c1ccc(Br)cc1	none
O=C(CN1C(=O)c2ccccc2C1=O)Nc1sc2c(c1C(=O)NCc1ccco1)CCCC2	Furin inhibitor 28.5
Nc1nc(CN2CCCCC2)cs1	KLK5 inh 62.2, thrombin 1536 104.0
O=C(NCCN1C(=O)C2C3C=CC(C3)C2C1=O)Nc1ccccc1 (centres undefined)	FXIIa inh 1536 106.8
Cc1cccc(CN2CCN(CC(=O)O)C2=O)c1	none
Cc1cccc(CN2CCN(CC(=O)N3CCCC3)C2=O)c1	FXIa inh 42.9
O=C1c2ccccc2C(=O)N1/N=C/c1ccc(O)c(O)c1O	KLK5 inh 45
O=C(Nc1nc(-c2ccncc2)cs1)c1ccc(F)cc1	none
COc1ccc(C(=O)ON=C2C=C(C)C(=O)C(C)=C2)cc1	FXIIa inh 1536 68.0
Cc1ccc(C(=O)ONc2ccc(N=O)cc2)cc1	FXIIa inh 1536 44.3
Cc1ccc(C(=O)OCC(=O)c2ccc(Cl)s2)s1	none
O=C1CC(c2ccccc2)CC(O)=C1C=NCCN1CCN(C(=S)Nc2cccc(Cl)c2)CC1 (centres undefined)	KLK5 inh 43.5
Cc1ccc(C)c2[nH]c(=O)c(CN(CCN3CCOCC3)Cc3nnnn3CC3CCCO3)cc12 (centres undefined)	none
CCCc1nc(NC(C)=O)c(C#N)c(-c2ccco2)c1CC	thrombin 1536 40.4
Cc1ccsc1CNC(=O)c1c(-c2ccccc2)noc1C	KLK5 inh 41.7
O=C(c1nc2nc(-c3ccccc3)cc(C(F)(F)F)n2n1)N1CCCCC1	KLK5 inh 64
CCC(C)c1ccc(O)c(NC(=O)c2cccnc2)c1 (centres undefined)	none
CN(Cc1cc2ccccc2[nH]c1=O)S(=O)(=O)c1ccccc1	none
CN=CC1=C(O)C(C(=O)OC)C(C)(C)CC1=O (centres undefined)	none
N#CC1=C(S)N(c2ccccc2)C(c2ccc(-c3ccccc3Cl)o2)NC1=O (centres undefined)	none
CCC(=O)N1CCN(CCN=CC2=C(O)CC(C)(C)CC2=O)CC1	KLK5 inh 40
